pIC50: −log10 of the molar value.
Assays:
[1] = test system: Human betaherpesvirus 5; assay: Concentration required for 50% inhibition of HCMV replication was measured using a Plaque reduction assay; format: functional, organism-based
Procedure, shortened: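 HCMV Towne (P0) plaque reduction in HFF cells, ~100 pfu/cm². After adsorption, compound in growth medium at 4–8 concentrations in duplicate wells; 7–10 days at 37 °C. Crystal violet stain, microscopic plaque count. Percent plaque reduction vs no-drug wells; IC50 by linear regression vs log concentration.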

[2] = test system: HFF; assay: Visual cytotoxicity was scored on HFF cells at time of HCMV plaque enumeration; format: functional, cell-based; conditions: Homo sapiens
Procedure, shortened: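 Uninfected stationary HFF cells from the HCMV plaque assay plates, inspected microscopically for cytotoxicity at the time plaques were counted (7–10 days, 37 °C).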

[3] = test system: Human alphaherpesvirus 1; assay: Antiviral activity was measured by plaque assay against HSV-1 virus by ELISA method; format: functional, organism-based
Procedure, shortened: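 HSV-1 (KOS) in BSC-1 cells, 10 000 cells/well seeded in MEM(E) + 10% calf serum, overnight at 37 °C; drug in quadruplicate plus 100 pfu/well virus; 3 days at 37 °C. ELISA read-out with HRP-rabbit anti-HSV-1 and TMB, absorbance at 450/570 nm. Percent reduction vs virus-only wells; IC50 by linear regression on log concentration.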

[4] = test system: KB; assay: Inhibition of KB cell growth was determined; format: functional, cell-based; conditions: Homo sapiens
Procedure, shortened: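 KB cells seeded at 3000–5000/well and incubated overnight; compound at 6–8 concentrations in quadruplicate; 48 h at 37 °C in CO2, about two population doublings. Ethanol fixation, 0.1% crystal violet stain, acidified ethanol elution, read at 570 nm. IC50 by linear regression vs log concentration.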

[5] = test system: Human betaherpesvirus 5; assay: Concentration required for 90% inhibition of HCMV replication was measured using a yield reduction assay; format: functional
Procedure, shortened: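 HCMV yield reduction in HFF cells infected at moi 0.5–1 pfu/cell. Compound in duplicate as 1:3 serial dilutions from 100 to 0.05 μM; 7 days at 37 °C. One freeze-thaw, then progeny titered by plaque count on secondary HFF plates (1:3 dilutions). IC90 from regression of percent inhibition vs log concentration.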

| SMILES | pIC50 [1] | pIC50 [2] | pIC50 [3] | pIC50 [4] | IC90 [5] [µM] |
| --- | --- | --- | --- | --- | --- |
| Clc1cc(Cl)c2[nH]c(Cl)nc2c1 | 5.29 | 4.49 | < 4.00 | < 4.00 | – |
| Clc1nc2c(Cl)c(Cl)ccc2[nH]1 | 5.10 | 4.49 | < 4.00 | 4.10 | – |
| OC[C@H]1O[C@H](n2c(Br)nc3cc(Cl)c(Cl)cc32)[C@@H](O)[C@H]1O | – | – | – | < 4.00 | 0.2 |
| Nc1nc2c(Cl)cc(Cl)cc2[nH]1 | < 4.00 | 4.00 | < 4.00 | – | – |
| OC[C@H]1O[C@@H](n2c(Cl)nc3cc(Cl)c(Cl)cc32)[C@H](O)[C@@H]1O | – | – | – | – | 1.4 |
| CSc1nc2c(Cl)cc(Cl)cc2n1C1O[C@H](CO)[C@@H](O)[C@H]1O (stereo partly drawn) | 3.96 | 3.82 | < 3.52 | 3.57 | – |
| [N-]=[N+]=Nc1nc2c(Cl)cc(Cl)cc2n1C1O[C@H](CO)[C@@H](O)[C@H]1O (stereo partly drawn) | 3.96 | < 4.00 | – | – | 41 |
| OC[C@H]1OC(n2c(Br)nc3c(Cl)c(Cl)ccc32)[C@H](O)[C@@H]1O (stereo partly drawn) | 5.62 | 3.79 | < 4.00 | < 4.00 | 1 |
| Nc1nc2c(Cl)cc(Cl)cc2n1C1O[C@H](CO)[C@@H](O)[C@H]1O (stereo partly drawn) | < 4.00 | < 4.00 | < 3.52 | < 3.52 | > 100 |
| OC[C@H]1OC(n2c(Cl)nc3c(Cl)cc(Cl)cc32)[C@H](O)[C@@H]1O (stereo partly drawn) | 5.00 | 4.11 | < 3.52 | 3.64 | 4.5 |
| OC[C@H]1OC(n2c(S)nc3c(Cl)cc(Cl)cc32)[C@H](O)[C@@H]1O (stereo partly drawn) | < 4.00 | < 4.00 | < 3.52 | < 3.52 | – |
| OC[C@H]1OC(n2c(Cl)nc3c(Cl)c(Cl)ccc32)[C@H](O)[C@@H]1O (stereo partly drawn) | 4.80 | < 4.00 | < 4.00 | < 4.00 | 6 |
| OC[C@H]1OC(n2c(SCc3ccccc3)nc3c(Cl)cc(Cl)cc32)[C@H](O)[C@@H]1O (stereo partly drawn) | 4.39 | 4.49 | 3.85 | 3.91 | – |
| OC[C@H]1OC(n2c(Br)nc3c(Cl)cc(Cl)cc32)[C@H](O)[C@@H]1O (stereo partly drawn) | 5.80 | 3.90 | < 3.52 | 3.82 | 2.1 |
| O=C(O)P(=O)(O)O [FOSCARNET] | – | < 4.00 | – | – | – |
| Nc1nc2c(ncn2COC(CO)CO)c(=O)[nH]1 [GANCICLOVIR] | – | < 4.00 | – | < 4.00 | 1.6 |

Reference: ChEMBL document CHEMBL1129960, “Design, synthesis, and antiviral evaluation of 2-substituted 4,5-dichloro- and 4,6-dichloro-1-beta-D-ribofuranosylbenzimidazoles as potential agents for human cytomegalovirus infections” (J Med Chem, 1997)
